Compound activity (PubChem)
The list is not random: actives were taken first. Their share in the collection is about 1%.
Yeast growth tox – Inhibits yeast growth, turbidity readout; S. cerevisiae wild-type growth, A595 turbidity, 16 h; growth inhibition, % at 25 µM (by protocol); hit rate 0.3% among 30,000;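 active means mutant and wild-type yeast strains alike exhibit over 30% growth inhibition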
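system = S. cerevisiae wild-type or eIF2Bepsilon-R284H mutant strain | buffer or medium = YPD medium | dosing = one dose, 25 µM compound, 0.2% DMSO | schedule = 16 h at 30 °C | measured by = A595 turbidity | evaluation = growth inhibition (%) versus cell controls and blanks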
eIF2B yeast act – eIF2B (yeast) activity modulation | AID 688 | hit rate 0.91% among 27,000 | S. cerevisiae eIF2B-epsilon R284H, GCN4-lacZ luminescence | inhibition, % at 25 µM (by protocol);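 active means mutant luminescence inhibited past about 50% while wild type luminescence and mutant growth stay under set limits, limit read from the data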
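material = yeast eIF2B-epsilon R284H mutant carrying GCN4–beta-galactosidase fusion | schedule = 16 h growth with compound at 30 °C, 90 min Beta-Glo step | measured by = luminescence and A595 | compound dosing = one concentration, 25 µM, 0.25% DMSO | read-out basis = % inhibition of reporter signal and growth versus controls | buffer or medium = YPD medium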
Hits are given with their value; . = inactive; / = no result shown.

SMILES	Yeast growth tox	eIF2B yeast act
COc1ccc(-c2nc3nc(C)cc(=O)n3[nH]2)cc1	.	.
COC(=O)C(NC(C)=O)(Nc1nc(C)cs1)C(F)(F)F (stereo not drawn)	.	/
CC12CCC(C(=O)NCCCn3ccnc3)(OC1=O)C2(C)C (stereo not drawn)	.	.
COc1ccccc1NC(=O)c1ccccc1SC	.	.
CCOCCCNC(=O)c1c[nH]c2ccc(C)cc2c1=O	.	52.3
C=CCSc1nnc(NC(=O)COc2ccc3ccccc3c2)s1	.	.
COc1ccc(CCNC(=O)c2c[nH]c3ccccc3c2=O)cc1OC	.	.
Cc1cc(NC(=O)CCSc2nc(-c3ccco3)cc(C(F)(F)F)n2)n(-c2ccccc2)n1	.	.
Cc1nc2c(C(=O)NCc3ccc(F)cc3)c[nH]n2c(=O)c1Cl	.	.
COc1ccccc1NC(=O)CSc1nc(O)cc(=O)n1C	.	53
COc1ccc(OC)c(C2=Nn3c(nnc3-c3cccc(OC(C)C)c3)SC2)c1	.	60
CCS(=O)(=O)N1CCC(C(=O)NCc2ccc(F)cc2Cl)CC1	.	.
CC(=O)Nc1cc(C(F)(F)F)ccc1OCCOc1ccccc1	.	55.1
CCCCCOC(=O)Cn1c(SCC(=O)Nc2ccccc2)nc2c1c(=O)[nH]c(=O)n2C	.	60
CCCCCn1c(SCC(=O)OCC)nc2cc(C(=O)NCc3ccco3)ccc2c1=O	.	56
CC1=CC(=O)C=C(C)C1=NOC(=O)c1cccc([N+](=O)[O-])c1	.	.
CCN(C(=O)COC(=O)c1[nH]c(C)c(C(C)=O)c1C)C1CCS(=O)(=O)C1 (stereo not drawn)	.	.
O=C(Nc1cccnc1)c1ccccc1Oc1ccccc1	.	64
CCC(=C(c1ccc(OC)cc1)c1ccc(OC)cc1)c1cn(CC(O)CN2CCN(C)CC2)c2ccccc12 (stereo not drawn)	101.6	.
CCOC(=O)c1ccc(N2C(=O)CC(N(Cc3ccc4c(c3)OCO4)C(=O)Nc3ccccc3)C2=O)cc1 (stereo not drawn)	.	.
c1ccc(N(c2ccccc2)c2nc(N3CCCC3)nc(-n3ccnc3)n2)cc1	.	.
Nn1c(COc2cccc(Br)c2)nnc1SCC(=O)N1CCc2ccccc2C1	.	50.5
Cc1ccc2c(c1)N(CC(=O)NCc1cccnc1)C(=O)CO2	.	59
O=C(OC(C(=O)NC1CCCC1)c1ccncc1)C1=Cc2ccccc2OC1 (stereo not drawn)	.	.
Cc1ccc(N2CC(C(=O)Nc3nccs3)CC2=O)cc1Cl (stereo not drawn)	.	/
SMILES	Yeast growth tox	eIF2B yeast act
Cc1ccc(CN(CC2CCCO2)C(=O)CN2C(=O)C(C(C)C)Oc3ccccc32)o1 (stereo not drawn)	.	59
CCOC(=O)COc1ccc(S(=O)(=O)NCc2ccco2)cc1	.	53
CCOC(=O)C1=C(N)N2C(=O)C(C)SC2=C(C(=O)OCC)C1c1ccccc1 (stereo not drawn)	.	.
Cc1ccc2c(c1)N(CC(=O)N1CCCCCC1)C(=O)CO2	.	.
Oc1c(CN2CCOCC2)cc(-c2ccccc2)cc1CN1CCOCC1	.	.
CCOC(=O)N1CCN(C(=O)COc2cc(=O)n(CC)c3ccccc23)CC1	.	68
N#CC1=C(N)N2C(=C(C#N)C1c1ccccc1)Sc1ccccc12 (stereo not drawn)	.	.
CCOc1ccc(OCC)c(NC(=O)c2[nH]c(C)c(C(C)=O)c2C)c1	.	.
S=c1oc(-c2ccncc2)nn1CCc1ccncc1	.	.
Cc1cccc(N(CC(=O)NCCC2=CCCCC2)S(C)(=O)=O)c1C	.	.
CC(C)[C@H](NC(=O)OC(C)(C)C)C(=O)N/N=C/c1cccc2nccnc12	.	.
O=S1(=O)C=C(Sc2nnc(-c3ccccc3)o2)c2ccccc21	76	.
CCOc1ccc(NC(=O)CC2CC(C)(C)OC2=O)cc1 (stereo not drawn)	.	.
C=CCc1cccc(CNc2nc3ccccc3n2C(C)C)c1O	.	63.0
O=C(CSc1nc(-c2ccco2)cc(C(F)(F)F)n1)Nc1ccccc1C(F)(F)F	.	52
CC(Oc1ccc(Cl)cc1Cl)c1nc(-c2ccc(NC(=O)c3ccccn3)cc2)no1 (stereo not drawn)	.	.
Cc1ccc(C)c(CSc2ncccc2C(=O)O)c1	.	.
COc1ccc2[nH]c(=O)c(CN(Cc3nnnn3Cc3ccccc3)CC3CCCO3)cc2c1 (stereo not drawn)	.	.
CCCc1nnc(NC(=O)C2CCCO2)s1 (stereo not drawn)	.	.
Cn1c(C(=O)O)c(CC(=O)N2CCC(Cc3ccccc3)CC2)c2ccccc21	.	.
CCOC(=O)COc1ccc(S(=O)(=O)NCc2ccncc2)cc1	.	.
COc1ccc(-c2nnn(CC(=O)N(Cc3ccc(F)cc3)C(C(=O)NC3CCCC3)c3ccc(F)cc3)n2)cc1 (stereo not drawn)	.	56
OC(Cn1cncn1)(c1ccccc1)c1ccccc1	86	/
O=C(CN(CC1CCCO1)C(=O)CCC(=O)Nc1ccccn1)NCc1ccccc1 (stereo not drawn)	.	.
CCCc1cc(=O)[nH]c(SCC(=O)c2cc(C)n(C(C)COC)c2C)n1 (stereo not drawn)	.	57.3
SMILES	Yeast growth tox	eIF2B yeast act
COc1ccc(/C=N/Nc2ccccc2)cc1Cn1nc(C)c([N+](=O)[O-])c1C	.	/
CN(C)CCn1c(=O)n(Cc2ccco2)c(=O)c2c3c(sc21)CCCCC3	.	/
CN(CC(=O)Nc1ccccn1)S(=O)(=O)c1ccc(Cl)cc1	.	.
Cn1c(SC2C(=O)CC(C)(C)CC2=O)nnc1-c1ccco1	.	60
Cc1ccc(O)c(-c2cc(-c3cccc(F)c3)n[nH]2)c1	51.4	/
COCC(C)n1c(C)cc(C(=O)COC(=O)c2nc3nc(C)cc(C)n3n2)c1C (stereo not drawn)	.	.
O=C(Nc1cccnc1)c1cc2nc(C3CC3)cc(C(F)(F)F)n2n1	.	.
Cc1c(O)c(CN2CCCC2)cc2c1oc(=O)c1ccccc12	.	58
C=CCn1c(SCC(=O)OCC)nc2cc(C(=O)NCc3ccco3)ccc2c1=O	.	/
CC(C)COP(=O)(c1ccc(N(C)C)cc1)C(O)c1ccccn1 (stereo not drawn)	.	.
CC(NC(=O)c1cccs1)C(=O)NC1=NCCS1 (stereo not drawn)	/	.
c1ccc(-c2nc(Sc3ncnc4c3cnn4-c3ccccc3)n[nH]2)cc1	.	.
CC(C)C1Oc2ccccc2N(CC(=O)N(Cc2ccccn2)CC2CCCO2)C1=O (stereo not drawn)	.	59
COCC(C)NC(=O)C1CC(c2cccc(Br)c2)=NO1 (stereo not drawn)	.	.
CCC(c1nnnn1CCC(C)C)N1CCC(C(N)=O)CC1 (stereo not drawn)	.	.
O=C(Nc1ccon1)c1cc2ccccc2oc1=O	.	.
COc1ccccc1-n1c(SCC(=O)Nc2cccc3ccccc23)nc(O)cc1=O	.	/
O=S(=O)(Nc1ccncc1Cl)c1ccccc1	.	.
CC1(C)Cc2c(sc3c2c(=N)n(Cc2ccco2)c(=O)n3Cc2ccc(F)cc2)CO1	.	57
COc1ccc(C2N(S(=O)(=O)c3ccc(C)cc3)CCN2S(=O)(=O)c2ccc(C)cc2)cc1	.	.
Cc1cc(NCc2ccc(F)cc2Cl)n2nnnc2n1	.	64.1
CC1(C)CC(=O)c2cc(OCC(=O)N3CCOCC3)ccc2O1	.	.
CCOC(=O)CC1=NC(=O)CS1	.	63.9
O=S(=O)(Nc1cccnc1)c1ccc(Cl)cc1	.	.
COc1cc2[nH]c(=O)n(CCCCCC(=O)NCCc3c[nH]c4ccccc34)c(=O)c2cc1OC	.	/
COc1ccc(S(=O)(=O)CCC(=O)N2CC(=O)N(CCc3ccccc3)C(=O)C2)cc1	.	.
CC(C)(C)NS(=O)(=O)c1ccc(NS(C)(=O)=O)cc1	.	.
